According to ChEMBL document CHEMBL5356984 (RSC Med Chem, 2023):
Activity calls are given as the source filed them. The rule behind the calls is not given here.

Key:
MCF7 [1] = experiment: Induction of apoptosis in human MCF7 cells assessed as late apoptotic cells at 5 uM incubated for 36 hrs by Annexin V/PI staining based flow cytometry (reference value: 6.02 %); type: functional
MCF7 [2] = experiment: Induction of apoptosis in human MCF7 cells assessed as viable cells at 10 uM incubated for 36 hrs by Annexin V/PI staining based flow cytometry (reference value: 90.5 %); type: functional; conditions: read-out: Activity
MCF7 [3] = experiment: Induction of apoptosis in human MCF7 cells assessed as necrotic cells at 5 uM incubated for 36 hrs by Annexin V/PI staining based flow cytometry (reference value: 2.30 %); type: functional
[4] = Thermal stability of compound in boiling toluene at 120 degreeC at 1 mg/ml measured for approximately 12 hrs by HPLC analysis; type: physicochemical
Procedure, shortened: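 Compound at 1 mg mL−1 was heated in distilled boiling toluene at 120 °C for 0–24 h. Remaining percentage was measured by HPLC on a C18 column (5 µm, 4.6 × 250 mm) with MeOH/H2O gradients: 70→100% or 45→100% MeOH over 2–15 min, held at 100% to 20 min, then re-equilibrated.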

SK-BR-3 [5] = experiment: Induction of apoptosis in human SK-BR-3 cells assessed as late apoptotic cells at 10 uM incubated for 36 hrs by Annexin V/PI staining based flow cytometry (reference value: 4.95 %); type: functional
MCF7 [6] = experiment: Effect on HSP70 level in human MCF7 cells at 10 uM incubated for 36 hrs by DAPI staining based immunofluorescence analysis; type: functional, cell-based
Procedure, shortened: (§1)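 Cells treated 36 h with DMSO vehicle control, then fixed with 4% paraformaldehyde 15 min, permeabilized with 0.2% Triton X-100 5 min, blocked with 3% BSA 15 min; primary antibody then fluorescent secondary antibody, each 1 h at room temperature; HSP70 green, HSF-1 red, nuclei DAPI; imaged by fluorescence microscopy.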

SK-BR-3 [7] = experiment: Induction of apoptosis in human SK-BR-3 cells assessed as early apoptotic cells at 10 uM incubated for 36 hrs by Annexin V/PI staining based flow cytometry (reference value: 2.73 %); type: functional
Heat shock protein HSP90 [8] = target: T1, Heat shock protein HSP90 (Homo sapiens, UniProt P07900+P08238); experiment: Inhibition of HSP90 in human MCF7 cells assessed as decrease in HER2 level at 5 to 20 uM incubated for 48 hrs by Western blot analysis; type: cell-based; conditions: dose 5-20 µM
Procedure, shortened: (§2)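 MCF-7 or SKBr3 cells were exposed for 48 h, then trypsinised, PBS-washed and lysed in RIPA buffer with phosphatase and protease inhibitors. Cleared lysate (14 000 rpm, 4 °C, 15 min) was BCA-quantified, and 20 µg protein was run on SDS-PAGE and blotted. Blots were blocked in 5% milk, incubated with primary antibodies (1:1000) overnight at 4 °C, then HRP secondary, and developed by ECL. GAPDH (1:10000) was the loading control.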

SK-BR-3 [9] = experiment: Induction of apoptosis in human SK-BR-3 cells assessed as necrotic cells at 10 uM incubated for 36 hrs by Annexin V/PI staining based flow cytometry (reference value: 1.89 %); type: functional
SK-BR-3 [10] = experiment: Effect on HSP70 level in human SK-BR-3 cells at 10 uM incubated for 36 hrs by DAPI staining based immunofluorescence analysis; type: functional, cell-based; procedure, shortened: as §1
MCF7 [11] = experiment: Induction of apoptosis in human MCF7 cells assessed as late apoptotic cells at 20 uM incubated for 36 hrs by Annexin V/PI staining based flow cytometry (reference value: 6.02 %); type: functional
Heat shock protein HSP90 [12] = target: T1, Heat shock protein HSP90; experiment: Inhibition of HSP90 (unknown origin) at C-terminal by AlphaScreen assay; type: protein assay
Procedure, shortened: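 Modified AlphaScreen system measuring disruption of Cyp40 binding to recombinant HSP90 C-terminal domain; IC50 from two independent experiments.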

SK-BR-3 [13] = experiment: Antiproliferative activity against human SK-BR-3 cells assessed as inhibition of cell viability measured after 48 hrs by MTT assay; type: functional, cell-based; conditions: SK-BR-3, 48 h
Procedure, shortened: (§3)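 MTT cell viability read-out; IC50 obtained by non-linear regression of concentration–response data; values are mean ± SD of three independent experiments.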

[14] = Metabolic stability in simulated gastric fluid; type: ADME; conditions: simulated gi fluid
SK-BR-3 [15] = experiment: Induction of cell cycle arrest in human SK-BR-3 cells assessed as accumulation of cells at G1 phase at 5 to 10 uM incubated for 36 hrs by PI staining based flow cytometry; type: functional; conditions: dose 5-10 µM
Procedure, shortened: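 Following 36 h treatment (0, 5, 10 μM), trypsinized cells fixed overnight in 70% ethanol, treated with RNase (0.2 mg/mL) and PI (0.1 mg/mL) for 20 min, then analysed by flow cytometry for cell-cycle distribution; n = 3 versus control.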

MCF7 [16] = experiment: Induction of apoptosis in human MCF7 cells assessed as early apoptotic cells at 5 uM incubated for 36 hrs by Annexin V/PI staining based flow cytometry (reference value: 1.13 %); type: functional
SK-BR-3 [17] = experiment: Induction of apoptosis in human SK-BR-3 cells assessed as early apoptotic cells at 20 uM incubated for 36 hrs by Annexin V/PI staining based flow cytometry (reference value: 2.73 %); type: functional
MCF7 [18] = experiment: Induction of apoptosis in human MCF7 cells assessed as viable cells at 20 uM incubated for 36 hrs by Annexin V/PI staining based flow cytometry (reference value: 90.5 %); type: functional; conditions: read-out: Activity
MDA-MB-231 = experiment: Antiproliferative activity against human MDA-MB-231 cells assessed as inhibition of cell viability measured after 48 hrs by MTT assay; type: functional, cell-based; conditions: MDA-MB-231, 48 h; procedure, shortened: as §3
MCF7 [19] = experiment: Induction of apoptosis in human MCF7 cells assessed as necrotic cells at 20 uM incubated for 36 hrs by Annexin V/PI staining based flow cytometry (reference value: 2.30 %); type: functional
Heat shock protein HSP90 [20] = target: T1, Heat shock protein HSP90; experiment: Inhibition of HSP90 in human SK-BR-3 cells assessed as decrease in AKT level at 5 to 20 uM incubated for 48 hrs by Western blot analysis; type: cell-based; conditions: dose 5-20 µM; procedure, shortened: as §2
MCF7 [21] = experiment: Induction of apoptosis in human MCF7 cells assessed as increase in cleaved PARP level at 10 to 20 uM incubated for 48 hrs by Western blot analysis; type: functional, cell-based; conditions: dose 10-20 µM
Procedure, shortened: (§4)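 Cells exposed 48 h (DMSO vehicle control); trypsinized, lysed in RIPA with phosphatase/protease inhibitors; 20 μg protein on SDS-PAGE, blotted, blocked 5% milk 1 h; primary antibodies 1:1000 overnight at 4 °C, GAPDH 1:10000 as loading control; HRP secondary 1:1000–1:5000; ECL detection.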

MCF7 [22] = experiment: Induction of apoptosis in human MCF7 cells assessed as late apoptotic cells at 10 uM incubated for 36 hrs by Annexin V/PI staining based flow cytometry (reference value: 6.02 %); type: functional
MDA-MB-468 = experiment: Antiproliferative activity against human MDA-MB-468 cells assessed as inhibition of cell viability measured after 48 hrs by MTT assay; type: functional, cell-based; conditions: MDA-MB-468, 48 h; procedure, shortened: as §3
SK-BR-3 [23] = experiment: Induction of apoptosis in human SK-BR-3 cells assessed as necrotic cells at 20 uM incubated for 36 hrs by Annexin V/PI staining based flow cytometry (reference value: 1.89 %); type: functional
SK-BR-3 [24] = experiment: Induction of apoptosis in human SK-BR-3 cells assessed as increase in cleaved pro-caspase-9 level at 10 to 20 uM incubated for 48 hrs by Western blot analysis; type: functional, cell-based; conditions: dose 10-20 µM; procedure, shortened: as §4
HCC1806 = experiment: Antiproliferative activity against human HCC1806 cells assessed as inhibition of cell viability measured after 48 hrs by MTT assay; type: functional, cell-based; conditions: HCC1806, 48 h; procedure, shortened: as §3

CN1CCN(/C=C/C(=O)/C=C/c2cccc(O[Si](C)(C)C(C)(C)C)c2)CC1
Activity (MCF7 [1]): 9.96%
viability at 10 µM (MCF7 [2]): 65.6%
Activity (MCF7 [3]): 8.45%
Stability [4]: Stable
Activity (SK-BR-3 [5]): 8.42%
Activity (MCF7 [6]): inactive
Activity (SK-BR-3 [7]): 3.01%
inhibition (Heat shock protein HSP90 [8]): Active
Activity (SK-BR-3 [9]): 1.7%
Activity (SK-BR-3 [10]): inactive
Activity (MCF7 [11]): 28.4%
IC50 (Heat shock protein HSP90 [12]): 53.94 µM
IC50 (SK-BR-3 [13]): 12.1 µM
Stability [14]: Unstable
Activity (SK-BR-3 [15]): Active
Activity (MCF7 [16]): 1.58%
Activity (SK-BR-3 [17]): 47.7%
viability at 20 µM (MCF7 [18]): 51.7%
IC50 (MDA-MB-231): 11.7 µM
Activity (MCF7 [19]): 16.2%
inhibition (Heat shock protein HSP90 [20]): Active
Activity (MCF7 [21]): Active
Activity (MCF7 [22]): 21.7%
IC50 (MDA-MB-468): 8.16 µM
Activity (SK-BR-3 [23]): 3.13%
Activity (SK-BR-3 [24]): Active
IC50 (HCC1806): 10.1 µM
